For 16 compounds, IC50 results are on record in ChEMBL document CHEMBL1145945, “Synthesis and biological evaluation of iodinated and fluorinated 9-(2-hydroxypropyl) and 9-(2-hydroxyethoxy)methyl purine nucleoside analogues” (J Med Chem, 2003).

For experiment [1], the system named is HEp-2. As to the kind of experiment: Inhibitory concentration required to inhibit laryngeal carcinoma (Hep2) cells by 50%. Format: functional, cell-based. The settings on record: Homo sapiens. The method, boiled down:
(§1)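 Monolayer cells in D-MEM or RPMI 1640 with 10% FBS, 37 °C, 5% CO2, seeded at 3 × 10⁴/mL. MTT read-out at 570 nm as % growth. IC50 by manual graphical fitting; mean ± SD, four parallel samples, three experiments.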

Experiment [2] deals with L1210. As to the kind of experiment: Inhibitory concentration required to inhibit murine leukemia (L1210) cell line by 50%. Type of experiment: functional, cell-based. The settings on record: Mus musculus.
Experiment [3] concerns HeLa. As to the kind of experiment: Inhibitory concentration required to inhibit cervical carcinoma (HeLa) cells by 50%. Format: functional, cell-based. The settings on record: Homo sapiens. Put shortly: as §1
Experiment [4] has as its system SW-620. Nature of the experiment: Inhibitory concentration required to inhibit human colon carcinoma (SW620) cells by 50%. Format: functional, cell-based. The method, boiled down:
(§2)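 Cells grown as monolayers in D-MEM or RPMI 1640 with 10% FBS at 37 °C, 5% CO2, plated at 5 × 10⁴/mL. Viable cells by MTT absorbance at 570 nm. IC50 from manual graphical fit; mean ± SD of four parallel samples in three experiments.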

In experiment [5] the test system is MOLT-4. Nature of the experiment: Inhibitory concentration required to inhibit human T-lymphocyte (Molt4/C8) cell line by 50%. Type of experiment: functional, cell-based.
The nature of experiment [6]: Inhibitory concentration required to inhibit pancreatic carcinoma (MiaPaCa2) cells by 50%. Format: functional, Homo sapiens. The method, boiled down:
as §1

Experiment [7] relates to HBL. As to the kind of experiment: Inhibitory concentration required to inhibit melanoma (HBL) cells by 50%. Type of experiment: functional, cell-based. The settings on record: Homo sapiens. Put shortly: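 Monolayer culture in D-MEM or RPMI 1640 plus 10% FBS, 37 °C, 5% CO2. MTT assay at 570 nm, expressed as % growth. IC50 graphically fitted by hand; four parallel samples, three experiments.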

Experiment [8] relates to HT-29. As to the kind of experiment: Inhibitory concentration required to inhibit human colon carcinoma (HT-29) cells by 50%. Format: functional, cell-based. Put shortly:
as §1

For experiment [9], the system named is FM3A. As to the kind of experiment: Inhibitory concentration required to inhibit mammary carcinoma (FM3A) cell line by 50%. Type of experiment: functional, cell-based. The settings on record: Mus musculus.
Experiment [10] deals with WI-38. Nature of the experiment: Inhibitory concentration required to inhibit diploid fibroblasts (WI38) by 50%. Format: functional, cell-based. The settings on record: Homo sapiens. The method, boiled down:
as §2

The subject of experiment [11] is CCRF-CEM. Nature of the experiment: Inhibitory concentration required to inhibit human T-lymphocyte (CEM) cell line by 50%. Format: functional, cell-based.
Experiment [12] deals with FM3A (Mus musculus). As to the kind of experiment: Inhibitory concentration required to inhibit mammary carcinoma (FM3A) cell line by 50%.

SMILES strings stand for the structures.

The IC50 is the concentration that gives 50% inhibition. A higher IC50 goes with a need for much substance. As to `CC(=O)OC(C)Cn1cnc2c(Cl)nc(I)nc21` (stereo not given), the IC50 in experiment [1] amounted to 6.31 µM; in [2] it was 13 µM; in [3], 5.13 µM; in experiment [4], 3.55 µM; in experiment [5], 12.3 µM; in experiment [6] it was 14.5 µM. Besides, the IC50 in experiment [7] was 5.25 µM; in [8], 6.42 µM; in experiment [9], 47 µM; in experiment [10], 14.1 µM; in [11], 15.9 µM.
For the compound `CC(O)Cn1cnc2c(Cl)nc(I)nc21` (stereo not given), the IC50 in experiment [1], in experiment [2], in experiment [3], in [4], in experiment [5] and in experiment [6] was greater than 500 µM in each case. The IC50 in experiment [7] was greater than 500 µM; in experiment [8] it was greater than 500 µM; in experiment [9], 479 µM; in experiment [10] it was greater than 500 µM; in experiment [11], greater than 500 µM.
For the compound `OCCOCn1cnc2c(S)nc(F)nc21`, the IC50 in experiment [1] is greater than 500 µM; in [2], 170 µM; in experiment [3], greater than 500 µM; in experiment [4] it was greater than 500 µM; in experiment [5], 164 µM; in experiment [6], greater than 500 µM. For the same compound, the half-inhibitory concentration (IC50) in [7] is greater than 500 µM; in [8], greater than 500 µM; in experiment [9], 155 µM; in [10], greater than 500 µM; in [11], 117 µM.
As to `CC(=O)OC(C)Cn1cnc2c(S)nc(F)nc21` (stereo not given), the IC50 in experiment [1] is 200 µM; in experiment [2], 226 µM; in experiment [3], greater than 500 µM; in experiment [4], greater than 500 µM; in experiment [5] it was greater than 500 µM; in experiment [6], greater than 500 µM. Moreover, the half-inhibitory concentration (IC50) in experiment [7] is greater than 500 µM; in [8] it was greater than 500 µM; in [9], 368 µM; in experiment [10], greater than 500 µM; in [11] it was greater than 500 µM.
Consider `CC(=O)OC(C)Cn1cnc2c(N)nc(I)nc21` (stereo not given), for which the half-maximal inhibitory concentration (IC50) in experiment [1] is greater than 500 µM; in experiment [2], 421 µM; in experiment [3] it was greater than 500 µM; in experiment [4], greater than 500 µM; in experiment [5], 436 µM; in experiment [6] it was greater than 500 µM. The IC50 was greater than 500 µM in experiment [7]; greater than 500 µM in experiment [8]; 462 µM in [9]; greater than 500 µM in [10]; 381 µM in [11].
Consider `CC(O)Cn1cnc2c(N)nc(I)nc21` (stereo not given), for which the 50% inhibitory concentration (IC50) in [1] was greater than 500 µM; in [2], 490 µM; in [3], greater than 500 µM; in experiment [4], greater than 500 µM; in experiment [5], greater than 500 µM; in experiment [6], greater than 500 µM. Besides, the half-inhibitory concentration (IC50) in experiment [7] was greater than 500 µM; in [8], greater than 500 µM; in experiment [9], 452 µM; in experiment [10] it was greater than 500 µM; in experiment [11], 465 µM.
Take `Nc1nc(I)nc2c1ncn2COCCO`: the IC50 in experiment [1], in [2], in [3], in experiment [4], in experiment [5] and in [6] was greater than 500 µM in each case. Besides, the IC50 in experiment [7], in [8], in experiment [9], in [10] and in [11] was greater than 500 µM each time.
On to `CC(=O)OC(C)Cn1cnc2c(Cl)nc(N)nc21` (stereo not given), for which the half-maximal inhibitory concentration (IC50) in experiment [1], in experiment [2], in experiment [3], in experiment [4], in experiment [5] and in experiment [6] was greater than 500 µM each time. The IC50 in experiment [7], in [8], in experiment [9], in experiment [10] and in experiment [11] was greater than 500 µM in each case.
Take `CC(=O)OC(C)Cn1cnc2c(S)nc(N)nc21` (stereo not given): the IC50 in experiment [1] was 10 µM; in experiment [2] it was 128 µM; in experiment [3], 89 µM; in experiment [4], 0.16 µM; in experiment [5], 370 µM; in experiment [6] it was 25 µM. Moreover, the IC50 in experiment [7] is 630 µM; in experiment [8], greater than 500 µM; in [9] it was 366 µM; in [10] it was 0.4 µM; in experiment [11], 381 µM.
Regarding `CC(=O)OCCOCn1cnc2c(S)nc(N)nc21`, the 50% inhibitory concentration (IC50) is 4.9 µM in experiment [1]; 3.2 µM in [2]; 5 µM in experiment [3]; 4.2 µM in [4]; 8.9 µM in experiment [5]; greater than 500 µM in experiment [6]. The IC50 was 15.8 µM in [7]; greater than 500 µM in experiment [8]; 2 µM in experiment [9]; greater than 500 µM in [10]; 7.5 µM in [11].
Consider `COc1nc(I)nc2c1ncn2COCCO`, for which the IC50 in [1], in experiment [2], in experiment [3], in experiment [4], in experiment [5] and in experiment [6] was greater than 500 µM in each case. Further, the IC50 in [7], in experiment [8], in experiment [9], in experiment [10] and in experiment [11] was greater than 500 µM throughout.
For `CC(O)Cn1cnc2c(F)nc(N)nc21` (stereo not given), the IC50 is greater than 500 µM in experiment [2]; 63 µM in experiment [3]; greater than 500 µM in experiment [4]; greater than 500 µM in experiment [5]; greater than 500 µM in experiment [6]; 25 µM in [7]. The IC50 in experiment [8], in experiment [12], in [10] and in [11] was greater than 500 µM each time.
Turning to `CC(=O)OCCOCn1cnc2c(S)nc(F)nc21`, the IC50 in [1] was greater than 500 µM; in experiment [2] it was 40 µM; in [3] it was greater than 500 µM; in experiment [4] it was greater than 500 µM; in experiment [5] it was 35 µM; in experiment [6], greater than 500 µM. Moreover, the IC50 in [7] was greater than 500 µM; in [8], greater than 500 µM; in experiment [9], 136 µM; in experiment [10], greater than 500 µM; in experiment [11], 37 µM.
Turning to `CC(=O)OC(C)Cn1cnc2c(Cl)nc(F)nc21` (stereo not given), the half-maximal inhibitory concentration (IC50) in experiment [1] came to 10 µM; in experiment [2], 37 µM; in experiment [3], 50 µM; in experiment [4], 8.9 µM; in experiment [5] it was 41 µM; in experiment [6] it was 93.3 µM. Moreover, the half-inhibitory concentration (IC50) turned out to be 44.7 µM in [7]; 75.9 µM in experiment [8]; 93 µM in experiment [9]; 100 µM in [10]; 44 µM in experiment [11].
For `CC(O)Cn1cnc2c(S)nc(F)nc21` (stereo not given), the IC50 in [1], in experiment [2], in experiment [3], in experiment [4], in experiment [5] and in [6] was greater than 500 µM each time. Also, the 50% inhibitory concentration (IC50) in experiment [7], in experiment [8], in experiment [9], in experiment [10] and in [11] was greater than 500 µM in each case.
As to `CC(=O)OCCOCn1cnc2c(Cl)nc(I)nc21`, the IC50 in experiment [1] is 56.2 µM; in experiment [2] it was 8.6 µM; in [3] it was 398 µM; in experiment [4] it was 15.8 µM; in experiment [5] it was 9.4 µM; in experiment [6], greater than 500 µM. The half-inhibitory concentration (IC50) in experiment [7] was 19.9 µM; in experiment [8], greater than 500 µM; in experiment [9], 34 µM; in experiment [10], 63.1 µM; in experiment [11], 11 µM.
